Reference: ChEMBL document CHEMBL1156352, “New antiviral cassane furanoditerpenes from Caesalpinia minax” (J Nat Prod, 2001)
≈ marks a conversion by molar mass, not a printed value.

Legend:
[1] = Therapeutic index, ratio of TC50 for human Hep2 cells to IC50 for Parainfluenza virus type 3; assay type: cell-based, HEp-2; conditions: read-out: TI
In short: (§1)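 Run in 96-well plates on Hep-2 cell monolayers, with ribavirin as positive control and an untreated infection control. Para3 virus suspension was added and CPE was scored under an inverted microscope. IC50 was the concentration that reduced CPE by 50% relative to virus control. TC50 was the concentration giving 50% cytotoxic effect.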

[2] = Cytotoxicity against human Hep2 cells; assay type: cell-based, HEp-2; conditions: read-out: LC50 (the source's name)
Human respirovirus 3 = experiment: Antiviral activity against Parainfluenza virus type 3 infected in human Hep2 cells assessed as inhibition of virus-induced cytopathogenic effect; assay type: functional, organism-based; conditions: Human respirovirus 3, HEp-2; in short: as §1

Compound | selectivity ratio [1] | CC50 [2] [µg/mL] | IC50 (Human respirovirus 3) [µg/mL]
C=C1c2ccoc2C[C@H]2[C@H]1[C@@H](OC(C)=O)[C@H](OC(C)=O)[C@@]1(O)C(C)(C)CC[C@H](OC(C)=O)[C@]21C [CAESALAMIN C] | 23.9 | 196 (≈ 414 µM) | 8.2 (≈ 17.3 µM)
CC(=O)O[C@@H]1[C@@H]2[C@H](Cc3occc3[C@]2(C)O)[C@@]2(C)[C@@H](OC(C)=O)CCC(C)(C)[C@]2(O)[C@H]1OC(C)=O [CAESALMIN D] | 19.1 | 182 (≈ 370 µM) | 9.6 (≈ 19.5 µM)
CC(=O)O[C@@H]1[C@@H]2[C@H](Cc3occc3[C@@]2(C)O)[C@@]2(C)[C@@H](OC(C)=O)CCC(C)(C)[C@]2(O)[C@H]1OC(C)=O [CAESALMIN E] | 16 | 165 (≈ 335 µM) | 10.3 (≈ 20.9 µM)
CO[C@]1(C)c2ccoc2C[C@H]2C1[C@@H](OC(C)=O)[C@H](OC(C)=O)[C@@]1(O)C(C)(C)CC[C@H](OC(C)=O)[C@]21C (stereo partly drawn) [CAESALMIN F] | 17.5 | 136 (≈ 269 µM) | 7.8 (≈ 15.4 µM)
CC1(C)CC[C@H](O)[C@]2(C)[C@H]3Cc4occc4[C@H]4C(=O)O[C@@H](C[C@@]12O)[C@@H]43 [CAESALMIN G] | 3 | 44.7 (≈ 129 µM) | 14.8 (≈ 42.7 µM)
CC[C@H](/C=C/[C@@H](C)[C@H]1CC[C@H]2[C@@H]3CC=C4C[C@@H](O)CC[C@]4(C)[C@H]3CC[C@]12C)C(C)C [STIGMASTEROL] | 3.6 | 137 (≈ 331 µM) | 37.5 (≈ 90.9 µM)
